We go through 1 molecule from ChEMBL document CHEMBL4346727, “Synthesis and pharmacological evaluation of novel N-Mannich bases derived from 5,5-diphenyl and 5,5-di(propan-2-yl)imidazolidine-2,4-dione core” (Bioorg Med Chem Lett, 2019).

Data set [1] can be described thus: Neurotoxicity in ip dosed CD1 mouse and measured after 0.5 hrs by rotarod test. It is filed as toxicity, organism-based. The following applies: in vivo. An outline of the steps:
(§1)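 Mice dosed intraperitoneally at 30, 100 and 300 mg/kg, then tested on the rotarod at 0.5 h and 4 h. The value recorded is the minimum dose at which neurotoxicity appeared. A dash means no neurotoxicity at the top dose of 300 mg/kg.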
A general note: The rotarod test checks motor coordination on a turning rod.

Data set [2] is described as follows: Protection index, ratio of TD50 for neurotoxicity in ip dosed CD1 mouse by rotarod test to ED50 for anticonvulsant activity in ip dosed CD1 mouse model of subcutaneous PTZ-induced seizures. It is filed as toxicity, organism-based. Conditions: in vivo, read-out: Ratio TD50/ED50.
In data set [3] the test system is Mus musculus. The data set can be described thus: Anticonvulsant activity in ip dosed CD1 mouse assessed as time to peak effect on protection against subcutaneous pentylenetetrazole-induced seizures. It is filed as functional. The method, boiled down: (§2)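 Median effective doses were quantified in the maximal electroshock, subcutaneous pentylenetetrazole and 6 Hz tests after intraperitoneal dosing in mice or oral dosing in rats, at the time of peak effect. ED50 values are reported with ranges in parentheses.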

Data set [4] deals with Mus musculus. Briefly: Anticonvulsant activity in CD1 mouse assessed as protection against subcutaneous pentylenetetrazole-induced seizures at 300 mg/kg, ip and measured after 0.5 hrs. It is filed as functional, organism-based. An outline of the steps:
(§3)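 Mice were screened after intraperitoneal doses of 30, 100 and 300 mg/kg in the maximal electroshock and subcutaneous pentylenetetrazole tests, examined at 0.5 and 4 h. The value recorded is the minimum dose showing activity. No activity up to 300 mg/kg is scored as absent.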

The subject of data set [5] is Mus musculus. The data set can be described thus: Anticonvulsant activity in ip dosed CD1 mouse assessed as protection against subcutaneous pentylenetetrazole-induced seizures and measured after 4 hrs. It is filed as functional. Conditions: CD1, 4 h, read-out: MED. An outline of the steps:
as §3

Data set [6] relates to Mus musculus. Briefly: Anticonvulsant activity in ip dosed CD1 mouse assessed as time to peak effect on protection against 50 mA current-induced seizures. It is filed as functional. The method, boiled down:
as §2

The nature of data set [7]: Neurotoxicity in ip dosed CD1 mouse model by rotarod test. It is filed as toxicity, organism-based. Conditions: in vivo.
For data set [8], the system named is Mus musculus. Briefly: Anticonvulsant activity in ip dosed CD1 mouse assessed as protection against subcutaneous pentylenetetrazole-induced seizures. It is filed as functional. The method, boiled down: as §2
The test system of data set [9] is Mus musculus. Briefly: Anticonvulsant activity in CD1 mouse assessed as protection against 50 mA current-induced seizure at 300 mg/kg, ip and measured after 4 hrs by maximal electroshock seizure test. It is filed as functional, organism-based. An outline of the steps: as §3
(In general: In the maximal electroshock model the usual endpoint is tonic extension of the hind limbs.)

Data set [10] concerns Mus musculus. The data set can be described thus: Potency index, ratio of phenytoin ED50 to compound ED50 for anticonvulsant activity protection against subcutaneous pentylenetetrazole-induced seizures in ip dosed CD1 mouse. It is filed as functional.
Data set [11] concerns Mus musculus. The data set can be described thus: Anticonvulsant activity in ip dosed CD1 mouse assessed as time to peak effect on protection against 32 mA current-induced seizure by 6 Hz psychomotor seizure test. It is filed as functional. An outline of the steps:
as §2

Data set [12] is described as follows: Neurotoxicity in CD1 mouse at 300 mg/kg, ip and measured after 4 hrs hrs by rotarod test. It is filed as toxicity, organism-based. The following applies: in vivo. An outline of the steps: as §1
Data set [13] in a line: Neurotoxicity in ip dosed CD1 mouse assessed as time to peak effect by rotarod test. It is filed as toxicity, organism-based. Conditions: in vivo.
The test system of data set [14] is Mus musculus. The data set can be described thus: Anticonvulsant activity in CD1 mouse assessed as protection against 50 mA current-induced seizure at 300 mg/kg, ip and measured after 0.5 hrs by maximal electroshock seizure test. It is filed as functional, organism-based. The method, boiled down:
as §3

Activity calls are given as the source filed them. Unless noted, no cut-off for these calls is given here. Bounds are passed on as bounds.

The TD50 is the 50% point of the dose-response relation for the toxic effect studied. Low values mean greater toxicity, high ones lower toxicity. In general, ED50 refers to the dose at which the effect has come halfway, by size or by number of responders. Turning to `CC(C)C1(C(C)C)NC(=O)N(CN2CCN(CCc3ccccc3)CC2)C1=O`, in data set [1], the minimal neurotoxic dose stood at 300 mg/kg. Besides, the selectivity ratio in [2] is more than 2.23. Besides, the Time in data set [3], in data set [6], in data set [11] and in data set [13] was 4 h in each case. For the same molecule, the MED entry in data set [4] was “inactive”. The minimal effective dose in [5] came to 100 mg/kg. The same molecule had a TD50 in [7] of more than 200 mg/kg. The 50% effective dose (ED50) in [8] came out at 89.4 mg/kg. Moreover, the result in data set [9] and in data set [14] was inactive. In data set [10], the “Ratio ED50” value stood at 5.5. Also, in [12], the Activity result was “Non-Toxic”.
